SUMO HTRF inh: blocks human SUMOylation mediated by UBC9; inhibition, % at 35 µM; HTRF SUMOylation assay, SAE1/SAE2 + UBC9, in vitro; AID 2006; P63279; actives 0.36% (n = 290,000); in the data active means inhibition above about 50%, passing the limit was not always enough; inconclusive means no clear call, values can overlap the other calls
PAD4 FP inh: blocks human protein arginine deiminase 4. inhibition, % at 6.36 µM. actives 0.41% (n = 330,000). AID 485272. recombinant PAD4, RCA probe fluorescence polarization. Q9UM07;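 active means percent inhibition above a cutoff equal to the mean of all tested compounds plus 3 SD, cut at about 15% in these data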;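 further: 0% = PAD4 with RCA probe and DMSO and 100% = probe without PAD4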
JMJD2C inh: inhibitors of human GASC-1 (JMJD2C) demethylase | Q9H3R0 | GST-JMJD2C(1-420) H3K9me3 demethylation, DELFIA europium | inhibition, % at 2.35 µM | actives 0.069% (n = 330,000);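 active means more than half of a compound's replicate wells show inhibition beyond 50%, single wells judged on their own value; inconclusive means some, but no more than half, of replicates pass 50% inhibition; inactive means no replicate passes 50% inhibition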;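 further: signal counts dimethyl H3K9 product captured on neutravidin plate; 0% = median of DMSO wells and 100% = 0.3 times that DMSO median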
Apaf1 inhib: human Apaf-1 inhibition; O14727; reconstituted apoptosome caspase-3 activity, DEVD-Rh110 fluorescence; inhibition, % at 20 µM; actives 0.71% (n = 330,000); AID 489030; active means inhibition of at least 40% at 20 µM;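 further: plate controls were DMSO wells for no effect and DEVD-CHO caspase inhibitor wells for full effect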
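System – cell-free apoptosome with Apaf-1, procaspase-3 and caspase-9 · Buffer or medium – pH 7.5 Hepes buffer with CHAPS, BSA, DTT · Also added – cytochrome c with DEVD-Rh110 · Times – 30 min compound preincubation, 50 min activation, room temperature · Technique – Rh110 fluorescence intensity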
TDP2 inh: blocks human TDP2 phosphodiesterase activity. actives 0.34% (n = 370,000). recombinant TDP2, T5PNP hydrolysis, p-nitrophenol absorbance 415 nm. inhibition, % at 12.8 µM. O95551;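 active means inhibition above the mean of all tested compounds plus 3 SD, set per campaign, cut at about 25% in these data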;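 further: 0% = DMSO with enzyme and 100% = buffer with substrate but no TDP2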
Target sequence (O95551 whole entry, looked up): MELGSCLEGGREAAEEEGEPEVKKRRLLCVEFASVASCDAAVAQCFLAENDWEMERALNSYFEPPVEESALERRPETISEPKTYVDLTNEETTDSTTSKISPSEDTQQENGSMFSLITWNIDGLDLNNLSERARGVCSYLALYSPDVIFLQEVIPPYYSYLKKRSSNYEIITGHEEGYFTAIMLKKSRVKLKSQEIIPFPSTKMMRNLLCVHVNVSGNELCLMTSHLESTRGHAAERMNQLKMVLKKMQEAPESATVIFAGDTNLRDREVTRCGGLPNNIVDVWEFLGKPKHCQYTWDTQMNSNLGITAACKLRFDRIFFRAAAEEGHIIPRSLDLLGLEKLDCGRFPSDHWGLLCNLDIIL
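Evaluation: % inhibition relative to enzyme-containing and enzyme-free wells. Material: recombinant human TDP2. Benchmarks: enzyme-free and DMSO wells. Timing: enzyme reaction with compound for 2 h at 37 °C. Compound dosing: 12.8 µM only. Measured by: p-Nitrophenol epi absorbance. Reagent: T5PNP substrate at 5 mM, a TopII-DNA adduct mimic. Replication: single well per compound.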
GSTO1 counter: GSTO1 inhibition, counter-screen for RBBP9 inhibitors. recombinant GSTO1, activity-based probe fluorescence polarization. actives 1.1% (n = 300,000). AID 1974. inhibition, % at 5.96 µM;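 active means inhibition above the campaign mean inhibition plus 3 SD, cut at about 35% in these data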;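 further: 0% = GSTO1-1 with DMSO and 100% = wells lacking GSTO1-1 enzyme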
Target sequence (P78417 whole entry, looked up): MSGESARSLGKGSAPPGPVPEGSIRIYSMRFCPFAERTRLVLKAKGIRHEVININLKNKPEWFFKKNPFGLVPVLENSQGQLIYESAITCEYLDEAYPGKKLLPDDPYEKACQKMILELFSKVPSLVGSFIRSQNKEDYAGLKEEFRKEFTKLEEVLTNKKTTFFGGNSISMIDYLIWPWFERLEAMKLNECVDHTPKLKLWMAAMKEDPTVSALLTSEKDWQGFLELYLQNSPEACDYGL
TDP2 inh conf: confirmation of human TDP2 inhibitors | recombinant human TDP2, absorbance read-out | inhibition, % at 12.8 µM | actives 22% (n = 1,100) | AID 743263 | shares compounds with TDP2 inh; in the data active means inhibition above about 25%;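 further: 0% = vehicle with enzyme and 100% = no enzyme buffer only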
* = called active by the depositor; i = inactive; ? = inconclusive; . = not tested or not shown. In the library only some 1.6% were active in any assay of this set; here they are far more common.

SMILES	SUMO HTRF inh	PAD4 FP inh	JMJD2C inh	Apaf1 inhib	TDP2 inh	GSTO1 counter	TDP2 inh conf
O=C(c1cccc(S(=O)(=O)N2CCN(c3ccccc3)CC2)c1)N1CCN(c2ccccc2O)CC1	.	-2	14	33	29*	11	6
CC1COCC(C)N1C1=C(Cl)C(=O)c2ccccc2C1=O (stereo not drawn)	.	.	.	.	22	.	.
O=C(N/N=C/c1c(F)cccc1Cl)C1CC1	11	2	111	-142	63*	-8	-1
COc1cc2nc(N(CCN(C)C)C(=O)c3ccc4ccccc4c3)sc2cc1OC	6	-5	-20	15	.	-3	.
O=C(O)CN1C(=O)/C(=C/c2ccc(SCc3ccccc3)o2)SC1=S	.	.	.	.	26*	.	3
Cc1cnn(-c2ccccc2)c1NC(=O)COCc1ccccc1	.	.	.	.	3	.	.
Cc1ccc(-c2nc(N3CCN(C)CC3)c3ccccc3n2)cc1	-14	1	2	12	-11	-1	.
Brc1cc2c(cc1-c1nc3ccccc3s1)OCO2	5	2	-4	17	6	-7	.
Cc1ccccc1OCC(O)CN1CCN(CC(O)COc2ccccc2C)C(C)C1 (stereo not drawn)	3	1	-19	2	26*	-7	5
O=C1CC(c2ccccc2)=NN1c1ccccc1	.	.	.	.	65*	.	12
Nn1c(SCC(=O)Nc2ccccc2-c2ccccc2)nnc1-c1n[nH]c2c1CCC2	.	.	.	.	1	.	.
Cc1ccc(S(=O)(=O)/N=C2/NC(=O)/C(=C/c3ccccc3)S2)cc1	22	-4	23	15	29*	-42	11
CCOc1ccc(N2C(=O)c3cccnc3C2=O)cc1	5	-4	2	-5	3	-1	.
C[C@@H](CCCCC1(C)OCCO1)CCC(=O)N(c1ccccc1)c1ccccc1	.	.	.	.	-1	.	.
O=C(Nc1ccc(F)cc1F)C1CCN(c2nnc(-n3cccc3)s2)CC1	.	.	.	.	8	.	.
Cc1ccc(-n2nc3c(N4CCC(C(=O)NCc5ccccc5C)CC4)nnc(C)c3c2C)cc1	.	-3	0	34	.	5	.
COc1ccccc1NC(=S)OCCN1CCCC12CCC(c1ccccc1)CC2 (stereo not drawn)	.	.	.	.	-4	.	.
COC(=O)C1=C(C(C)=O)C(c2ccc(C(=O)OC)cc2)n2nnnc2N1 (stereo not drawn)	23	0	-5	2	34*	8	4
CC(C)(C)c1ccc(/C=N/Nc2nncn2N)cc1	5	.	4	3	67*	.	4
CNC(=O)C(=O)Nc1c(O)c2ccccc2[nH]c1=O	28	0	7	1	27*	3	-3
CN(CCOc1ccccc1)CC(=O)Nc1cccc(Br)c1	16	2	-3	-2	32*	9	11
Cc1cnc(C2OCCO2)c2cccc(N)c12	.	.	.	.	30*	.	44*
CC(Nc1cccc2ccccc12)C(=O)N/N=C/c1ccc([N+](=O)[O-])cc1 (stereo not drawn)	-12	-1	-5	25	31*	-3	0
CC(c1cc(F)ccc1O)c1c[nH]c2ccccc12 (stereo not drawn)	.	.	.	.	7	.	.
O=C(CN1CCCCC1)Nc1c2c(nc3ccccc13)N(c1ccccc1)CC2	5	1	7	11	45*	0	9
SMILES	SUMO HTRF inh	PAD4 FP inh	JMJD2C inh	Apaf1 inhib	TDP2 inh	GSTO1 counter	TDP2 inh conf
O=C(COC(=O)CCc1nc2ccccc2c(=O)[nH]1)Nc1c(Cl)cccc1C(F)(F)F	.	2	-3	2	57*	5	6
CCS(=O)(=O)c1nc(S(=O)(=O)c2ccc(C)cc2)c(N2CCN(CCO)CC2)s1	1	-2	0	-5	25*	-1	4
O=C(Nc1ccccc1)/C(=C/c1ccc([N+](=O)[O-])cc1)NC(=O)c1ccco1	-6	-4	-1	3	25*	17	3
CC(C)(C)N1Cc2nnn(CC3CCCCC3)c2-c2cc(F)ccc2S1(=O)=O	.	.	.	.	7	.	.
Cc1ccc(O)c(CNc2ccccn2)c1	3	0	-3	11	6	-4	.
Oc1cncc(Cc2ccccc2)c1	8	-1	-15	-16	25*	5	-13
NC(=O)c1cc2ccccc2o/c1=N\NC(=O)c1ccncc1	-17	-1	-9	-12	32*	19	0
NC(=S)N=Nc1c(O)[nH]c2ccccc12	12	-3	1	-11	5	2	.
COc1ccc(OCCSc2ccc(S(=O)(=O)N3CCCC3)cn2)cc1	.	-8	0	15	4	.	.
Cc1ccc(S(=O)(=O)c2c[nH]c3cc4c(cc3c2=O)OCO4)cc1	-2	-1	4	1	26*	11	-8
CCN(CC)c1nc(N)c(C#N)c(CC#N)c1C#N	.	-8	-10	8	-3	-9	.
COC(=O)C1CN(C2CC2)CCS(=O)(=O)N1Cc1cn(Cc2ccc(Cl)cc2)nn1 (stereo not drawn)	.	.	.	.	2	.	.
CC(C)C(=O)N1CC[C@H]2[C@H](CCCN2Cc2ccc(F)cc2)C1	.	.	.	.	-9	.	.
Cc1ccccc1NC(=O)CSc1ccc(-c2ccco2)nn1	23	0	-21	0	1	17	.
COc1c(F)c(F)cc2c(=O)c(C(=O)O)cn(C3CC3)c12	19	-5	-2	3	26*	-2	1
Cc1ccc(S(=O)(=O)N(C)CC(=O)Nc2cccc(C)n2)cc1	13	-1	8	-2	80*	0	7
CCCCc1cccc2[nH]cc(C)c12	.	.	.	.	4	.	.
Cc1nc2ccc(C(=O)N3CCN(C(=O)C(Cl)Cl)CC3)cc2n1C1CCCC1	.	.	.	.	-2	.	.
COc1ccc(OCC(=O)NS(=O)(=O)c2ccccc2)cc1	6	0	9	0	29*	5	6
OC(CNCc1ccc(Cl)cc1)COc1ccccc1 (stereo not drawn)	11	1	-34	1	25*	3	-2
COc1ccc(CCNC(=O)Cn2c(=O)n(CCCC(=O)NCc3ccco3)c(=O)c3sccc32)cc1OC	10	-2	-19	-7	27*	6	3
Nc1ccc(S(=O)(=O)Nc2ccc(S(N)(=O)=O)cc2)cc1	2	2	5	-5	16	6	.
O=C(COc1ccccc1)NS(=O)(=O)c1ccc(Cl)cc1	-4	0	.	0	0	8	.
COc1ccc(-n2c(SCC(=O)NNC(=S)Nc3ccccc3)nc3ccccc3c2=O)cc1	.	.	.	.	-6	.	.
CCOC(=O)CC[C@H]1CC[C@]2(CCCN(S(C)(=O)=O)C2)O1	.	.	.	.	5	.	.

High-throughput results (PubChem)
